# Laboratory results published in ChEMBL document CHEMBL1649383, “Mode of action of epoxyphomalins A and B and characterization of related metabolites from the marine-derived fungus Paraconiothyrium sp” (J Nat Prod, 2010).
# Experiments:
# [1] = Cytotoxicity against human BXF 1218L cells; assay type: functional, cell-based
# Method in brief: (§1)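 Monolayer cell survival and proliferation assay, run within a panel of 36 human tumor cell lines; IC50 determined per cell line.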
# [2] = Cytotoxicity against human CNXF 498NL cells; assay type: functional, cell-based; method in brief: as §1
# [3] = Cytotoxicity against human LXFA 526L cells; assay type: functional, cell-based
# Method in brief: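 Monolayer cell survival and proliferation assay run across a panel of 36 human tumour cell lines; IC50 values determined.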
# [4] = Cytotoxicity against human MEXF 462NL cells; assay type: functional, cell-based
# Method in brief: (§2)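 Monolayer cell survival and proliferation assay run across a panel of 36 human tumor cell lines, with IC50 determined from the resulting growth data.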
# [5] = Cytotoxicity against human MEXF 514L cells; assay type: functional, cell-based; method in brief: as §2
# [6] = Cytotoxicity against human MEXF 520L cells; assay type: functional, cell-based; method in brief: as §2
# [7] = test system: OVCAR-3; experiment: Cytotoxicity against human OVCAR3 cells; assay type: functional, cell-based; method in brief: as §2
# [8] = Cytotoxicity against human RXF 944L cells; assay type: functional, cell-based; method in brief: as §2
# [9] = Cytotoxicity against human GXF251L cells at 0.001 ug/ml relative to control; assay type: functional
# [10] = Cytotoxicity against human HNXF 536L cells at 0.001 ug/ml relative to control; assay type: functional
# [11] = Cytotoxicity against human LXFA 289L cells at 0.001 ug/ml relative to control; assay type: functional
# [12] = Cytotoxicity against human LXFA 629L cells at 0.001 ug/ml relative to control; assay type: functional
# [13] = test system: NCI-H460; experiment: Cytotoxicity against human H460 cells at 0.001 ug/ml relative to control; assay type: functional
# [14] = test system: MCF7; experiment: Cytotoxicity against human MCF7 cells at 0.001 ug/ml relative to control; assay type: functional
# [15] = Cytotoxicity against human MEXF 276L cells at 0.001 ug/ml relative to control; assay type: functional, MEXF276L
# [16] = test system: OVCAR-3; experiment: Cytotoxicity against human OVCAR3 cells at 0.001 ug/ml relative to control; assay type: functional
# [17] = Cytotoxicity against human PAXF 1657L cells at 0.001 ug/ml relative to control; assay type: functional
# [18] = Cytotoxicity against human UXF 1138L cells at 0.001 ug/ml relative to control; assay type: functional
# [19] = test system: HCT-116; experiment: Cytotoxicity against human HCT116 cells at 0.01 ug/ml relative to control; assay type: functional
# [20] = Cytotoxicity against human LXFA 289L cells at 0.01 ug/ml relative to control; assay type: functional
# [21] = Cytotoxicity against human MAXF 401NL cells at 0.01 ug/ml relative to control; assay type: functional
# [22] = test system: LNCaP; experiment: Cytotoxicity against human LNCAP cells at 0.01 ug/ml relative to control; assay type: functional
# [23] = Cytotoxicity against human RXF 393NL cells at 0.01 ug/ml relative to control; assay type: functional
# [24] = Cytotoxicity against human RXF 486L cells at 0.01 ug/ml relative to control; assay type: functional
# [25] = Cytotoxicity against human BXF 1218L cells at 0.1 ug/ml relative to control; assay type: functional
# [26] = test system: SF-268; experiment: Cytotoxicity against human SF268 cells at 0.1 ug/ml relative to control; assay type: functional
# [27] = Cytotoxicity against human LXFA 526L cells at 0.1 ug/ml relative to control; assay type: functional
# [28] = Cytotoxicity against human LXFA 629L cells at 0.1 ug/ml relative to control; assay type: functional
# [29] = Cytotoxicity against human MEXF 276L cells at 0.1 ug/ml relative to control; assay type: functional, MEXF276L
# [30] = Cytotoxicity against human MEXF 514L cells at 0.1 ug/ml relative to control; assay type: functional
# [31] = Cytotoxicity against human MEXF 520L cells at 0.1 ug/ml relative to control; assay type: functional
# [32] = test system: PANC-1; experiment: Cytotoxicity against human PANC1 cells at 0.1 ug/ml relative to control; assay type: functional
# [33] = test system: LNCaP; experiment: Cytotoxicity against human LNCAP cells at 0.1 ug/ml relative to control; assay type: functional
# [34] = Cytotoxicity against human PC3M cells at 0.1 ug/ml relative to control; assay type: functional, PC-3M
# [35] = Cytotoxicity against human RXF 1781L cells at 0.1 ug/ml relative to control; assay type: functional
# [36] = test system: SF-268; experiment: Cytotoxicity against human SF268 cells at 1 ug/ml relative to control; assay type: functional
# [37] = Cytotoxicity against human LXFL 1121L cells at 1 ug/ml relative to control; assay type: functional
# [38] = Cytotoxicity against human LXFA 289L cells at 1 ug/ml relative to control; assay type: functional
# [39] = Cytotoxicity against human MAXF 401NL cells at 1 ug/ml relative to control; assay type: functional
# [40] = test system: MCF7; experiment: Cytotoxicity against human MCF7 cells at 1 ug/ml relative to control; assay type: functional
# [41] = Cytotoxicity against human MEXF 394NL cells at 1 ug/ml relative to control; assay type: functional
# [42] = Cytotoxicity against human MEXF 462NL cells at 1 ug/ml relative to control; assay type: functional
# [43] = Cytotoxicity against human OVXF 1619L cells at 1 ug/ml relative to control; assay type: functional
# [44] = test system: OVCAR-3; experiment: Cytotoxicity against human OVCAR3 cells at 1 ug/ml relative to control; assay type: functional
# [45] = Cytotoxicity against human PXF 1752L cells at 1 ug/ml relative to control; assay type: functional
# [46] = Cytotoxicity against human RXF 486L cells at 1 ug/ml relative to control; assay type: functional
# [47] = test system: HCT-116; experiment: Cytotoxicity against human HCT116 cells at 10 ug/ml relative to control; assay type: functional
# [48] = Cytotoxicity against human LXFA 289L cells at 10 ug/ml relative to control; assay type: functional
# [49] = Cytotoxicity against human LXFA 526L cells at 10 ug/ml relative to control; assay type: functional
# [50] = test system: NCI-H460; experiment: Cytotoxicity against human H460 cells at 10 ug/ml relative to control; assay type: functional
# [51] = Cytotoxicity against human MEXF 276L cells at 10 ug/ml relative to control; assay type: functional, MEXF276L
# [52] = Cytotoxicity against human MEXF 514L cells at 10 ug/ml relative to control; assay type: functional
# [53] = Cytotoxicity against human OVXF 899L cells at 10 ug/ml relative to control; assay type: functional
# [54] = test system: CWR22R; experiment: Cytotoxicity against human 22Rv1 cells at 10 ug/ml relative to control; assay type: functional
# [55] = test system: DU-145; experiment: Cytotoxicity against human DU145 cells at 10 ug/ml relative to control; assay type: functional
# [56] = test system: LNCaP; experiment: Cytotoxicity against human LNCAP cells at 10 ug/ml relative to control; assay type: functional
structure (smiles),measurement,setting,value
C=C1[C@@H](O)[C@H]2O[C@@]2(C[C@H]2C(C)=CC[C@H]3C(C)(C)CCC[C@]23C)[C@@H](O)[C@H]1O [EPOXYPHOLAMIN D],IC50,[1],1.43 µM
same,IC70,[1],0.969 µg/mL
same,IC90,[1],> 10 µg/mL
same,IC50,[2],3.45 µM
same,IC70,[2],3.09 µg/mL
same,IC90,[2],7.63 µg/mL
same,IC50,[3],13.5 µM
same,IC70,[3],7.76 µg/mL
same,IC90,[3],12.3 µg/mL
same,IC50,[4],5.79 µM
same,IC70,[4],4.77 µg/mL
same,IC90,[4],10.9 µg/mL
same,IC50,[5],11.6 µM
same,IC70,[5],6.57 µg/mL
same,IC90,[5],10.2 µg/mL
same,IC50,[6],7.67 µM
same,IC70,[6],4.91 µg/mL
same,IC90,[6],8.68 µg/mL
same,IC50,[7],1.96 µM
same,IC70,[7],2.71 µg/mL
same,IC90,[7],12.6 µg/mL
same,IC50,[8],10.8 µM
same,IC70,[8],6.58 µg/mL
same,IC90,[8],11.1 µg/mL
same,Activity,[9],105%
same,Activity,[10],79%
same,Activity,[11],98%
same,Activity,[12],96%
same,Activity,[13],107%
same,Activity,[14],91%
same,Activity,[15],98%
same,Activity,[16],100%
same,Activity,[17],100%
same,Activity,[18],96%
same,Activity,[19],97%
same,Activity,[20],101%
same,Activity,[21],110%
same,Activity,[22],111%
same,Activity,[23],126%
same,Activity,[24],99%
same,Activity,[25],104%
same,Activity,[26],82%
same,Activity,[27],115%
same,Activity,[28],81%
same,Activity,[29],98%
same,Activity,[30],142%
same,Activity,[31],92%
same,Activity,[32],97%
same,Activity,[33],103%
same,Activity,[34],73%
same,Activity,[35],98%
same,Activity,[36],117%
same,Activity,[37],97%
same,Activity,[38],102%
same,Activity,[39],48%
same,Activity,[40],68%
same,Activity,[41],78%
same,Activity,[42],68%
same,Activity,[43],103%
same,Activity,[44],43%
same,Activity,[45],46%
same,Activity,[46],82%
same,Activity,[47],4%
same,Activity,[48],39%
same,Activity,[49],19%
same,Activity,[50],3%
same,Activity,[51],20%
same,Activity,[52],11%
same,Activity,[53],12%
same,Activity,[54],11%
same,Activity,[55],12%
same,Activity,[56],27%
